Assay [1] deals with Candida albicans. Put plainly: Minimum inhibitory concentration against Candida albicans using eagles minimum essential medium (EMEM). In kind it is functional. The essentials: (§1)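 Candida MICs in Eagle's minimum essential medium, pH 7.0. Compounds in DMSO or ethanol were serially diluted in medium, inoculated and incubated at 37 °C under CO₂. […] The summary value is the geometric mean of the MICs across strains.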

Assay [2] relates to Candida albicans. Kind of assay: Minimum inhibitory concentration against Candida stellatoidea using eagles minimum essential medium (EMEM). It is filed as functional. An outline of the steps:
as §1

The next assay deals with Microsporum canis. Put plainly: Minimum inhibitory concentration against Microsporum canis at a pH of 5.7 using SDB medium. In kind it is functional. An outline of the steps:
(§2)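 Dermatophyte isolates tested by serial broth dilution in SDB, pH 5.7. Compound stocks in DMSO or ethanol, incubated at 27 °C, and growth read visually at 72 h. MIC is the lowest concentration with no visible growth. The summary value is the geometric mean of the MICs across the organisms.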

Assay [3] relates to Candida albicans. Put plainly: Minimum inhibitory concentration against Candida stellatoidea at a pH of 5.7 using SDB medium. It is filed as functional. The essentials:
(§3)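 Broth dilution in Sabouraud dextrose broth, pH 5.7. Compounds dissolved in DMSO or ethanol, serially diluted in medium, inoculated and incubated at 27 °C. Wells read visually at 48 h. MIC is the lowest concentration giving complete growth inhibition.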

The next assay relates to Trichophyton rubrum. Put plainly: Minimum inhibitory concentration against Trichophyton rubrum at a pH of 5.7 using SDB medium. It is filed as functional. The essentials: as §2
A further assay deals with Epidermophyton floccosum. Kind of assay: Minimum inhibitory concentration against Epidermophyton floccosum at a pH of 5.7 using SDB medium. In kind it is functional. The essentials: as §2
The test system of assay [4] is Candida albicans. Put plainly: Minimum inhibitory concentration against Candida albicans at a pH of 5.7 using SDB medium. In kind it is functional. An outline of the steps: as §3
In assay [5] the test system is Candida tropicalis. Put plainly: Minimum inhibitory concentration against Candida tropicalis using eagles minimum essential medium (EMEM). It is filed as functional. The essentials:
as §1

The next assay has as its system Trichophyton benhamiae. Put plainly: Minimum inhibitory concentration against Trichophyton mentagrophytes at a pH of 5.7 using SDB medium. It is filed as functional, Arthroderma benhamiae. The essentials: as §2
The test system of a further assay is Candida parapsilosis. Put plainly: Minimum inhibitory concentration against Candida parapsilosis at a pH of 5.7 using SDB medium. In kind it is functional. To be noted: Lodderomyces parapsilosis. An outline of the steps:
as §3

The next assay relates to Nannizzia gypsea. Kind of assay: Minimum inhibitory concentration against Microsporum gypseum at a pH of 5.7 using SDB medium. It is filed as functional. The essentials:
as §2

The nature of assay [6]: Geometric mean for the above three species of Candida, tested in EMEM medium. It is filed as functional. The essentials: as §1
In another assay the test system is Candida. Put plainly: Compound is evaluated for geometric mean of MIC values of Candida species. It is filed as functional. The arrangement: unit not given beside the values.
The test system of assay [7] is Arthrodermataceae. Kind of assay: (§4) Compound is evaluated for geometric mean of MIC values of dermatophytes. It is filed as functional. An outline of the steps:
as §2

For assay [8], the system named is Candida tropicalis. Put plainly: Minimum inhibitory concentration against Candida tropicalis at a pH of 5.7 using SDB medium. It is filed as functional. An outline of the steps: as §3
Assay [9] deals with Cricetinae gen. sp. Put plainly: Inhibition of Vaginal Candida (C-60 strain) infection in Hamsters, estimated as Percent Area under curve at 0.01 % concentration after 4 days of administration. It is filed as functional, Cricetulus griseus. An outline of the steps:
(§5)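 Hamster vaginal C. albicans infection (strains C43 or C60; 10 animals per compound). From day 5 post-infection, a cotton pellet holding 0.15 mL of 0.05% or 0.01% (w/w) compound in EtOH–PEG 400–glycerol (10:45:45) was inserted once daily for 4 or 8 days. Vaginal swabs were filtered and the filters cultured on SDA at 37 °C for 48 h. Read-out was the area under the % negative cultures versus time curve.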

Assay [10] concerns Cavia porcellus. Put plainly: In vivo inhibition of topical Trichophyton infection in Guinea Pig after drug administration. It is filed as functional. An outline of the steps: (§6)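 Guinea pigs (5 per compound) infected with T. mentagrophytes D24 by swabbing a homogenate onto shaven, abraded skin. From day 4 post-infection, 0.25% (w/v) compound in EtOH–PEG 400–glycerol (10:45:45) was rubbed in topically twice daily for 10 days. Hair samples were cultured on SDA at 27 °C for up to 16 days. Read-outs were the % negative cultures and the day each animal became culture-negative.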

In assay [11] the test system is Cricetinae gen. sp. Put plainly: Inhibition of Vaginal Candida (C-60 strain) infection in Hamsters, estimated as Percent Area under curve at 0.25 % concentration after 8 days of administration. In kind it is functional, Cricetulus griseus.
Assay [12] concerns Cavia porcellus. Kind of assay: In vivo inhibition of topical Trichophyton infection in Guinea Pig during drug administration. In kind it is functional. An outline of the steps:
as §6

Assay [13] has as its system Cricetinae gen. sp. Kind of assay: Inhibition of Vaginal Candida (C-60 strain) infection in Hamsters, estimated as Percent Area under curve at 0.25 % concentration after 4 days of administration. In kind it is functional, Cricetulus griseus.
The subject of assay [14] is Arthrodermataceae. The assay is described as §4. It is filed as functional. The arrangement: unit not given beside the values. The essentials:
as §2

The test system of assay [15] is Cricetinae gen. sp. Put plainly: Inhibition of Vaginal Candida (C-43 strain) infection in Hamsters, estimated as Percent Area under curve at 0.25 % concentration after 8 days of administration. In kind it is functional, Cricetulus griseus.
In assay [16] the test system is Cricetinae gen. sp. Kind of assay: Inhibition of Vaginal Candida (C-60 strain) infection in Hamsters, estimated as Percent Area under curve at 0.05 % concentration after 4 days of administration. In kind it is functional, Cricetulus griseus. The essentials: as §5
The test system of assay [17] is Cricetinae gen. sp. Kind of assay: Inhibition of Vaginal Candida (C-60 strain) infection in Hamsters, estimated as Percent Area under curve at 0.05 % concentration after 8 days of administration. It is filed as functional, Cricetulus griseus. An outline of the steps: as §5
For assay [18], the system named is Cricetinae gen. sp. Kind of assay: Inhibition of Vaginal Candida (C-43 strain) infection in Hamsters, estimated as Percent Area under curve at 0.05 % concentration after 8 days of administration. It is filed as functional, Cricetulus griseus. An outline of the steps:
as §5

Assay [19] is filed under the species Cavia porcellus. Put plainly: Lession score which is determined as number of animals minus days to become negative. In kind it is functional. The essentials: as §6

Converted amounts (≈) assume the structure as drawn. “And” between values parts separate entries of the source, which are not always exact repeats. Equal values may be shown once. Where only a bound is given, the exact number is not on record here.

This is an account of results in ChEMBL document CHEMBL1125351, “Isobenzofurans as conformationally constrained miconazole analogues with improved antifungal potency” (1992).

For orientation: MIC means the smallest concentration in the dilution series that meets the test's criterion for growth inhibition. The Inhibition is the drop in the measured response relative to a control, in per cent.

Take `c1ccc(C2(Cn3ccnc3)SCc3ccccc32)cc1` (stereo not drawn): the MIC with Candida albicans [1] is 0.25 µg/mL (≈ 0.855 µM); with Candida albicans [2], 0.25 µg/mL (≈ 0.855 µM); against Microsporum canis it was 4 µg/mL (≈ 13.7 µM); in the assay on Candida albicans [3], 64 µg/mL (≈ 219 µM); in the assay with Trichophyton rubrum, 2 µg/mL (≈ 6.84 µM); against Epidermophyton floccosum it was 0.063 µg/mL (≈ 0.215 µM). The minimal inhibitory concentration (MIC) against Candida albicans [4] came out at 64 µg/mL (≈ 219 µM); in the assay with Candida tropicalis [5], 0.125 µg/mL (≈ 0.427 µM); against Trichophyton benhamiae, 2 µg/mL (≈ 6.84 µM); against Candida parapsilosis, 16 µg/mL (≈ 54.7 µM); in the assay with Nannizzia gypsea it was 16 µg/mL (≈ 54.7 µM); with Candida tropicalis [8], 64 µg/mL (≈ 219 µM). Moreover, the Geometric mean in assay [6] came out at 0.19; in the assay on Candida, 53; in the assay with Arthrodermataceae [7], 1.7.

In the case of `Clc1ccc(COC(Cn2ccnc2)c2ccc(Cl)cc2Cl)c(Cl)c1` (stereo not drawn) [MICONAZOLE], the Inhibition in the assay on Cricetinae gen. sp. [9] is reported as 33%; in the assay with Cricetinae gen. sp. [11], 63%; in the assay on Cricetinae gen. sp. [13] it was 63%; in the assay with Cricetinae gen. sp. [15] it was 69%. The minimum inhibitory concentration (MIC) in the assay with Candida albicans [1] was 0.25 µg/mL (≈ 0.601 µM); against Candida albicans [2] it was 0.125 µg/mL (≈ 0.3 µM); in the assay with Microsporum canis, less than 0.031 µg/mL; in the assay with Candida albicans [3], 8 µg/mL (≈ 19.2 µM); against Trichophyton rubrum, less than 0.031 µg/mL; against Epidermophyton floccosum, less than 0.031 µg/mL. In addition, the MIC was 8 µg/mL (≈ 19.2 µM) against Candida albicans [4]; 0.125 µg/mL (≈ 0.3 µM) with Candida tropicalis [5]; less than 0.031 µg/mL with Trichophyton benhamiae; less than 0.031 µg/mL against Candida parapsilosis; 1 µg/mL (≈ 2.4 µM) against Nannizzia gypsea; 4 µg/mL (≈ 9.61 µM) against Candida tropicalis [8]. The Culture negative is 60% in the assay on Cavia porcellus [10] and 20% in the assay with Cavia porcellus [12]. Also, the Geometric mean in the assay on Arthrodermataceae [14] is less than 0.03; in [6], 0.18; in the assay on Candida, less than 1.8.

As for `Clc1ccc(C2(Cn3ccnc3)OCc3ccccc32)cc1` (stereo not drawn), the Inhibition is 30% in the assay on Cricetinae gen. sp. [9], 88% in the assay on Cricetinae gen. sp. [16], 88% with Cricetinae gen. sp. [17] and 89% with Cricetinae gen. sp. [18]. Besides, the MIC with Candida albicans [1] is less than 0.031 µg/mL; against Candida albicans [2], less than 0.031 µg/mL; in the assay with Microsporum canis, 2 µg/mL (≈ 6.44 µM); against Candida albicans [3], 32 µg/mL (≈ 103 µM); against Trichophyton rubrum it was 2 µg/mL (≈ 6.44 µM); with Epidermophyton floccosum, less than 0.031 µg/mL. Further, the minimal inhibitory concentration (MIC) in the assay with Candida albicans [4] stood at 16 µg/mL (≈ 51.5 µM); in the assay with Candida tropicalis [5] it was 0.125 µg/mL (≈ 0.402 µM); in the assay on Trichophyton benhamiae, 2 µg/mL (≈ 6.44 µM); against Candida parapsilosis it was 0.25 µg/mL (≈ 0.804 µM); in the assay with Nannizzia gypsea, 4 µg/mL (≈ 12.9 µM); against Candida tropicalis [8], 16 µg/mL (≈ 51.5 µM). Besides, the Culture negative in the assay on Cavia porcellus [10] was 87%; in the assay on Cavia porcellus [12] it was 90%. The Lesion score in the assay listed under Cavia porcellus [19] is 3 and >2. Further, the Geometric mean is less than 0.86 in the assay on Arthrodermataceae [14], less than 0.03 in [6] and 7.2 with Candida.
